Test results published in ChEMBL document CHEMBL5252540, “3-Aroyl-1,4-diarylpyrroles Inhibit Chronic Myeloid Leukemia Cell Growth through an Interaction with Tubulin” (ACS Med Chem Lett, 2017).
Each block holds one compound with its values, some of them ahead of it. The source made the active and inactive calls. No cut-off for these calls is given here.

How the values were obtained:
LAMA-84 [1] = test: Potentiation of imatinib mesylate induced antiproliferative activity against human LAMA-84 cells assessed as imatinib mesylate IC50 incubated for 48 hrs by MTT assay; type: functional, cell-based; settings: LAMA-84, 48 h
LAMA-84 [2] = test: Effect on total cofilin protein level in human LAMA-84 cells at 100 nM incubated for 24 hrs by Western blot analysis; type: functional, cell-based
[3] = Cytotoxicity against human PBMC cells assessed as reduction in cell viability up to 1 uM incubated for 48 hrs by MTT assay; type: toxicity, cell-based
In short: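 Peripheral blood mononuclear cells isolated from healthy donors, exposed to compound up to 1 μM for 48 h; viability read by MTT assay; triplicate experiments.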

KU812 cell line [4] = test: Induction of apoptosis in human KU812 cells assessed as increase in PARP cleavage measured after 24 hrs by Western blot analysis; type: functional, cell-based
In short: (§1)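 KU812 cells treated for 6 h and 24 h; immunoblotting for p21Cip/WAF1 and PARP cleavage.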

KBM5 [5] = test: Cytotoxicity against imatinib mesylate sensitive human KBM5 cells expressing wild type BCR/ABL assessed as cell growth inhibition; type: functional, cell-based
In short: (§2)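 Hematopoietic KBM5 cells ectopically expressing IM-sensitive wild-type or IM-resistant T315I BCR/ABL, dosed over a concentration range; growth measured by MTT assay; average IC50 from triplicate experiments.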

LAMA-84 [6] = test: Downregulation of unphosphorylated beta-catenin protein expression in human LAMA-84 cells at 100 nM incubated for 24 hrs by Western blot analysis; type: functional, cell-based
KU812 cell line [7] = test: Induction of morphological changes in human KU812 cells assessed as elongated shape at 100 nM incubated for 16 hrs by immunostaining based phase contrast microscopic analysis; type: functional, cell-based
In short: (§3)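 KU812 cells treated with 100 nM versus DMSO vehicle; shape examined by phase contrast microscopy with tubulin immunostaining, scoring elongation, multiple centrosomes and failed cytokinesis.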

KBM5 [8] = test: Potentiation of imatinib mesylate induced apoptosis in human KBM5 cells expressing wild type BCR/ABL assessed as increase in pro-apoptogenic effect at 100 nM incubated for 24 hrs by annexin V-FITC/propidium iodide staining based flow cytometry analysis; type: functional, cell-based
In short: (§4)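 Annexin V-FITC staining to detect early cell death after 24 h; IM given with or without 100 nM test agent; read by flow cytometry; triplicate experiments.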

KBM5 [9] = test: Cytotoxicity against imatinib mesylate resistant human KBM5 cells expressing BCR/ABL T315I mutant assessed as cell growth inhibition; type: functional, cell-based; in short: as §2
KYSE-150 cell line = test: Cytotoxicity against human KYSE-150 cells assessed as cell growth inhibition incubated for 48 to 96 hrs by celltiter-flor reagent based fluorescence assay; type: functional
LAMA-84 [10] = test: Downregulation of E-cadherin protein level in human LAMA-84 cells at 100 nM incubated for 24 hrs by Western blot analysis; type: functional, cell-based
In short: (§5)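 LAMA84 cells cultured 24 h at 100 nM, alongside IM 100 nM and DMSO controls; lysates analysed by Western immunoblotting for BCR/ABL auto-activation and total E-cadherin.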

HCT-116 = test: Cytotoxicity against human HCT-116 cells assessed as cell growth inhibition incubated for 48 hrs by MTT assay; type: functional, cell-based; settings: HCT-116, 48 h
LAMA-84 [11] = test: Antiproliferative activity against human LAMA-84 cells expressing BCR/ABL assessed as cell growth inhibition; type: functional, cell-based
In short: (§6)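 KU812 or LAMA84 CML blast-crisis cells (BCR/ABL-expressing) exposed to increasing doses for 48 h; proliferation read by MTT assay; triplicate experiments.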

LAMA-84 [12] = test: Antiproliferative activity against human LAMA-84 cells expressing BCR/ABL assessed as cell growth inhibition at 12 nM incubated for 48 hrs by MTT assay relative to control; type: functional; in short: as §6
KBM5 [13] = test: Induction of apoptosis in imatinib mesylate sensitive human KBM5 cells expressing wild type BCR/ABL assessed as annexin V positive cells incubated for 48 hrs by annexin V-FITC/propidium iodide staining based flow cytometry analysis (reference value: 2.2+/-1.8%); type: functional
Tubulin (Homo sapiens) = Tubulin (Homo sapiens) (UniProt P68371+Q9H4B7+P0DPH7+P68366+Q13509+Q71U36+P04350+Q3ZCM7+P07437+P68363+Q9BQE3+Q6PEY2+Q13885+Q9BVA1+Q9BUF5); test: Inhibition of [3H]colchicine binding to tubulin (unknown origin) at 5 uM incubated for 10 mins relative to control; type: protein-complex assay
KU812 cell line [14] = test: Induction of cell cycle arrest in human KU812 cells assessed as accumulation of cells at G2/M phase incubated for 24 hrs by RNase/PI staining based flow cytometry analysis relative to control; type: functional
In short: (§7)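 KU812 cells treated with 100 nM versus DMSO vehicle for 2-8 h or 24 h; cell cycle distribution (G2/M, sub-G1) by flow cytometry.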

KU812 cell line [15] = test: Induction of apoptosis in human KU812 cells assessed as upregulation of p21 Cip/WAF1 protein expression incubated for 6 hrs by Western blot analysis; type: functional, cell-based; in short: as §1
HepG2 = test: Cytotoxicity against human HepG2 cells assessed as cell growth inhibition incubated for 48 hrs by MTT assay; type: functional, cell-based; settings: HepG2, 48 h
KU812 cell line [16] = test: Induction of cell cycle arrest in human KU812 cells assessed as accumulation of cells at sub-G1 phase incubated for 2 to 8 hrs by RNase/PI staining based flow cytometry analysis relative to control; type: functional; settings: time 2-8 hrs; in short: as §7
KBM5 [17] = test: Potentiation of imatinib mesylate induced apoptosis in human KBM5 cells expressing BCR/ABL T315I mutant assessed as increase in pro-apoptogenic effect at 100 nM incubated for 24 hrs by annexin V-FITC/propidium iodide staining based flow cytometry analysis; type: functional, cell-based; in short: as §4
KU812 cell line [18] = test: Induction of cell cycle arrest in human KU812 cells assessed as accumulation of cells at G2/M phase incubated for 2 to 8 hrs by RNase/PI staining based flow cytometry analysis (reference value: 35.7+/-[…]); type: functional; settings: time 2-8 hrs
LAMA-84 [19] = test: Effect on total beta-catenin protein level in human LAMA-84 cells at 100 nM incubated for 24 hrs by Western blot analysis; type: functional, cell-based
KU812 cell line [20] = test: Induction of apoptosis in human KU812 cells assessed as upregulation of p21 Cip/WAF1 protein expression measured after 24 hrs by Western blot analysis; type: functional, cell-based; in short: as §1
KU812 cell line [21] = test: Induction of apoptosis in human KU812 cells assessed as upregulation of caspase-3 activation by flow cytometry; settings: time 0-24 hrs, TDE = time-dependent effect
KU812 cell line [22] = test: Antiproliferative activity against human KU812 cells expressing BCR/ABL assessed as cell growth inhibition; type: functional, cell-based; in short: as §6
KU812 cell line [23] = test: Induction of apoptosis in human KU812 cells assessed as accumulation of cells at sub-G1 phase incubated for 24 hrs by RNase/PI staining based flow cytometry analysis (reference value: 0.4+/-0.8%); type: functional
KU812 cell line [24] = test: Induction of morphological changes in human KU812 cells expressing BCR/ABL assessed as multiple centrosome cells with failed cytokinesis at 100 nM incubated for 16 hrs by immunostaining based phase contrast microscopic analysis; type: functional, cell-based; in short: as §3
KBM5 [25] = test: Induction of apoptosis in imatinib mesylate resistant human KBM5 cells expressing BCR/ABL-T315I mutant assessed as annexin V positive cells incubated for 48 hrs by annexin V-FITC/propidium iodide staining based flow cytometry analysis (reference value: 2.2+/-1.8%); type: functional
[26] = molecular target: Bcr/Abl fusion protein (Homo sapiens) (UniProt P00519+P11274); test: Inhibition of BCR-ABL phospho-activation in human LAMA-84 cells at 100 nM incubated for 24 hrs by Western blot analysis; type: cell-based; in short: as §5
Chain of Bcr/Abl fusion protein (Homo sapiens) (P00519 whole entry, looked up, the tested form may be a part): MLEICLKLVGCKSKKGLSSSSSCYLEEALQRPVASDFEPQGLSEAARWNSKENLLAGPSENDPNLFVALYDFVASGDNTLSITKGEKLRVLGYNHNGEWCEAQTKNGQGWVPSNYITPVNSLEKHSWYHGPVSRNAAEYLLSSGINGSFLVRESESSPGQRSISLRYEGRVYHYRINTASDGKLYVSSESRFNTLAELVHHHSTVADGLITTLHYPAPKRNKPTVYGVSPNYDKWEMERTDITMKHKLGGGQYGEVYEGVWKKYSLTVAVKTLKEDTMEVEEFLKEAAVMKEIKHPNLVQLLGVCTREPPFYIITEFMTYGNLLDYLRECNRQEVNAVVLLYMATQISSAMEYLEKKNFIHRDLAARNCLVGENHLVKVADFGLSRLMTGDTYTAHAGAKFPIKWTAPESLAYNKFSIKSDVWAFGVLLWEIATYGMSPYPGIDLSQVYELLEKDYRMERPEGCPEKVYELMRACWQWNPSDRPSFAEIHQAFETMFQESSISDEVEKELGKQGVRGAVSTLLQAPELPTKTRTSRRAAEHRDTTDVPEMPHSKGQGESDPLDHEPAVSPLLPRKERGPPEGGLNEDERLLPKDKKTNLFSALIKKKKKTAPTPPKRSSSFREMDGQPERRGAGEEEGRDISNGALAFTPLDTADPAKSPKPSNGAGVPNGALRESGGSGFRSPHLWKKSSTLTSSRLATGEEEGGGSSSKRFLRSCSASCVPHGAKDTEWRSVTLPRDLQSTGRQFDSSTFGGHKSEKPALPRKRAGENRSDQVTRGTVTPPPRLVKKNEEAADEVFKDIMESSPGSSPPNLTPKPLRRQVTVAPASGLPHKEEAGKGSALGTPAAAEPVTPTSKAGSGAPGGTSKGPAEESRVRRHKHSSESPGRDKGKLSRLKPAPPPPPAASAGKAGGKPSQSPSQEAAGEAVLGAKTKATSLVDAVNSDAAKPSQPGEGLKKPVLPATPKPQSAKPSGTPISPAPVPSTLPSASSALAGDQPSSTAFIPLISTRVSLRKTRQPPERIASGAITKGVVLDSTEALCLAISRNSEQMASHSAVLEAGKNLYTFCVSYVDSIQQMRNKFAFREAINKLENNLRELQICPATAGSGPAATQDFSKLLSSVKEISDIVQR
Chain of Bcr/Abl fusion protein (Homo sapiens) (P11274 whole entry, looked up, the tested form may be a part): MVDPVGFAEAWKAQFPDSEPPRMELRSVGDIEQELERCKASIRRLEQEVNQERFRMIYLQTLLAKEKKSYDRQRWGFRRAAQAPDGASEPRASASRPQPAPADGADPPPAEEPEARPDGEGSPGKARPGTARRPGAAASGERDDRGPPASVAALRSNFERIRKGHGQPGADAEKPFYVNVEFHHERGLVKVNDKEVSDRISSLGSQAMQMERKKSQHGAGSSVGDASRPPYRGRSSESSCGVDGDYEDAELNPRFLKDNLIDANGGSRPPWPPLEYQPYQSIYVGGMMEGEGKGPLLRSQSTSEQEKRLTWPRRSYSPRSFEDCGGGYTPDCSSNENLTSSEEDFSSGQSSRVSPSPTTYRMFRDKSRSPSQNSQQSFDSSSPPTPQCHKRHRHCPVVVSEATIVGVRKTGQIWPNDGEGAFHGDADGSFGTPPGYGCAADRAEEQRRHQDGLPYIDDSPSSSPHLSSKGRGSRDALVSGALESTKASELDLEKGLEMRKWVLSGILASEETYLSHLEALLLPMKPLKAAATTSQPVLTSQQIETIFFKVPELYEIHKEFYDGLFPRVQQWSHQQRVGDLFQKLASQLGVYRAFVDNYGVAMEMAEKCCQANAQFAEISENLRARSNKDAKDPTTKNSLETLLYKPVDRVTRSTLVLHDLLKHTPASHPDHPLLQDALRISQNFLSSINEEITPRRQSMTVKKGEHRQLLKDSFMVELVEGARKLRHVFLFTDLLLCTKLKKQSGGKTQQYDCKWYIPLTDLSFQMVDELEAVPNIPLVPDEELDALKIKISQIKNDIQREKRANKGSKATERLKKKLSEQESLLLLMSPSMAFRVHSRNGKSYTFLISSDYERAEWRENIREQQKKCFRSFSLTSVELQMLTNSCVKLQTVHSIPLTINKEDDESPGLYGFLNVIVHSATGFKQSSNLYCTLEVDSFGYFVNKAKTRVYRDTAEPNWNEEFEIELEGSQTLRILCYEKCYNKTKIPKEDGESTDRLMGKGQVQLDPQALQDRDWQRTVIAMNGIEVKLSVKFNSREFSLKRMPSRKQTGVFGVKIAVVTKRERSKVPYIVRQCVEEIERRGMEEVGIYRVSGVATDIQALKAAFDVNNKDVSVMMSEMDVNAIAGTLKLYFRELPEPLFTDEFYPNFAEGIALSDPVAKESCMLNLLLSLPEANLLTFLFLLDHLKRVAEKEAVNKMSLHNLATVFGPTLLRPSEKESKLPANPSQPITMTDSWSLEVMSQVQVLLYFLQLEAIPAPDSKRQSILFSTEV

KU812 cell line [27] = test: Antiproliferative activity against human KU812 cells expressing BCR/ABL assessed as cell growth inhibition at 12 nM incubated for 48 hrs by MTT assay relative to control; type: functional; in short: as §6
LAMA-84 [28] = test: Downregulation of phospho cofilin protein expression in human LAMA-84 cells at 100 nM incubated for 24 hrs by Western blot analysis; type: functional, cell-based
KU812 cell line [29] = test: Induction of apoptosis in human KU812 cells assessed as appearance of blue-to-cyan fluorescence in nucleus by Hoechst-3258 staining based analysis; type: functional, cell-based
In short: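 KU812 cells treated with compound versus DMSO control; nuclear morphology by Hoechst-3258 staining, blue-to-cyan fluorescence scored as apoptotic.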

Tubulin = test: Inhibition of tubulin (unknown origin) polymerization preincubated for 15 mins followed by GTP addition by turbidity based spectrophotometer analysis; type: protein-complex assay, Homo sapiens
MCF7 = test: Cytotoxicity against human MCF7 cells assessed as cell growth inhibition incubated for 3 days by trypan blue exclusion assay; type: functional, cell-based; settings: MCF7, 72 h
In short: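 MCF-7 human breast carcinoma cells; growth inhibition; triplicate experiments.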

OVCAR-8 = test: Cytotoxicity against human OVCAR-8 cells assessed as cell growth inhibition incubated for 3 days by trypan blue exclusion assay; type: functional, cell-based; settings: OVCAR-8, 72 h
NCI/ADR-RES = test: Cytotoxicity against human NCI/ADR-RES cells overexpressing p-glycoprotein assessed as cell growth inhibition incubated for 3 days by trypan blue exclusion assay; type: functional, cell-based; settings: 72 h

SMILES: COc1cc(C(=O)c2cn(-c3ccccc3)cc2-c2ccc(N)cc2)cc(OC)c1OC
- IC50 (LAMA-84 [1]): < 0.01 µM
- Activity (LAMA-84 [2]): inactive
- Activity [3]: Non-Toxic
- Activity (KU812 cell line [4]): Active
- IC50 (KBM5 [5]): 0.015 µM
- Activity (LAMA-84 [6]): Active
- Activity (KU812 cell line [7]): Active
- Activity (KBM5 [8]): Active
- IC50 (KBM5 [9]): 0.018 µM
- IC50 (KYSE-150 cell line): 0.02 µM
- Activity (LAMA-84 [10]): Active
- IC50 (HCT-116): 0.02 µM
- IC50 (LAMA-84 [11]): 0.014 µM
- inhibition at 0.012 µM (LAMA-84 [12]): 50%
- Activity (KBM5 [13]): 62.6%
- inhibition (Tubulin (Homo sapiens)): 81%
- Activity (KU812 cell line [14]): 11.4%
- Activity (KU812 cell line [15]): Active
- IC50 (HepG2): 0.046 µM
- Activity (KU812 cell line [16]): <10%
- Activity (KBM5 [17]): Active
- Activity (KU812 cell line [18]): 60.3%
- Activity (LAMA-84 [19]): inactive
- Activity (KU812 cell line [20]): inactive
- Activity (KU812 cell line [21]): Tde
- IC50 (KU812 cell line [22]): 0.012 µM
- Activity (KU812 cell line [23]): 75.6%
- Activity (KU812 cell line [24]): Active
- Activity (KBM5 [25]): 58.2%
- inhibition [26]: inactive
- inhibition at 0.012 µM (KU812 cell line [27]): 50%
- Activity (LAMA-84 [28]): Active
- Activity (KU812 cell line [29]): Active

SMILES: COc1cc(C(=O)c2cn(-c3ccc(F)cc3)cc2-c2ccccc2)cc(OC)c1OC
- IC50 (Tubulin): 1.3 µM
- IC50 (OVCAR-8): 0.18 µM
- IC50 (MCF7): 0.015 µM
- IC50 (NCI/ADR-RES): 0.11 µM
- inhibition (Tubulin (Homo sapiens)): 62%

SMILES: COc1cc(C(=O)c2cn(-c3ccccc3)cc2-c2ccccc2)cc(OC)c1OC
- IC50 (Tubulin): 1.1 µM
- IC50 (MCF7): 0.035 µM
- inhibition (Tubulin (Homo sapiens)): 66%

SMILES: COc1cc(C(=O)c2cn(-c3ccccc3)cc2-c2cccc(C)c2)cc(OC)c1OC
- IC50 (Tubulin): 1.6 µM
- IC50 (MCF7): 0.45 µM
- inhibition (Tubulin (Homo sapiens)): 5.7%

SMILES: COc1cc(C(=O)c2cn(-c3ccccc3)cc2-c2ccc(C)cc2)cc(OC)c1OC
- IC50 (Tubulin): 2.2 µM
- IC50 (MCF7): 0.28 µM
- inhibition (Tubulin (Homo sapiens)): 24%

Further lines, with some results ahead:

- IC50 (Tubulin): 0.58 µM
- inhibition (Tubulin (Homo sapiens)): 72%
SMILES: COc1cc(C(=O)c2cn(-c3ccccc3)cc2-c2ccccc2F)cc(OC)c1OC
- IC50 (MCF7): 0.03 µM

- IC50 (Tubulin): 0.76 µM
- inhibition (Tubulin (Homo sapiens)): 47%
SMILES: COc1cc(C(=O)c2cn(-c3ccccc3)cc2-c2ccc(F)cc2)cc(OC)c1OC
- IC50 (MCF7): 0.078 µM

- IC50 (Tubulin): 0.88 µM
- inhibition (Tubulin (Homo sapiens)): 79%
SMILES: COc1cc(C(=O)c2cn(-c3ccc(C)cc3)cc2-c2ccccc2)cc(OC)c1OC
- IC50 (MCF7): 0.03 µM
